The entries come from a sample that favours hits as a whole.
HCT116 bCat-KO: beta-catenin-lacking colon tumor cell growth suppression | HCT116 beta-catenin knockout viability, CellTiter-Glo, 60 h; stronger effect = lower value | viability, % at 10 µM | 140,000 tested, 1.5% active;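 active = viability at or under a set limit, the compound median less 4 SD, cut at about 6% in these data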;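 note: 0% = Hyamine 1622 control at 20 µM and 100% = untreated cell control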
H69AR inhibit: growth inhibitors of human H69AR lung tumor cells; H69AR lung tumor viability, ATP luminescence, 72 h; stronger effect = lower value; viability, % at 10 µM; 85,000 tested, 6% active; AID 598;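 active = viability at or below 40%; inactive = viability above 40%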;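 note: multidrug resistant small cell line overexpressing MRP-1 efflux transporter; 100% = mean luminescence of untreated control wells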
Lung fibro prol: blocks proliferation of human lung fibroblasts | LL 47 human lung fibroblast viability, ATP luminescence; stronger effect = lower value | viability, % at 10 µM | 85,000 tested, 1.1% active | AID 719;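 active = viability at or below 50% in the single dose screen; inactive = viability above 50%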;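 note: compound exposure lasted 72 h before the ATP readout; 100% = median luminescence of untreated cell-only wells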
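Material: human lung fibroblast line LL 47, low passage; Evaluation: viability percentage against median untreated-cell control; Buffer or medium: 15% FBS in IMEM; Incubation: 72 h compound exposure at 37 °C after overnight plating; Dosing: 0.1% DMSO in all compound wells; Measured by: CellTiter-Glo luminescence.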
HUVEC prolif 384: inhibitors of human endothelial cell proliferation | HUVEC proliferation, CellTiter-Glo luminescence, 72 h; stronger effect = lower value | viability, % at 10 µM (by protocol) | 86,000 tested, 1.1% active;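 active = viability at or below 30%; inactive = viability above 30%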;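 note: 100% = median luminescence of DMSO-only cell control wells on each plate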
PTEN del growth: suppresses growth of cells with PTEN deletion | HCT116 PTEN-null viability, CellTiter-Glo, 60 h; stronger effect = lower value | viability, % at 10 µM | 140,000 tested, 1.2% active;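 active = viability at or below a set limit, 4 SD under the median of all tested compounds, cut at about 3.7% in these data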;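 note: PTEN knockout HCT116 line with beta catenin targeted HCT116 as companion control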
* marks the source's active call; other numbers are inactive results; / = no result shown.

SMILES	HCT116 bCat-KO	H69AR inhibit	Lung fibro prol	HUVEC prolif 384	PTEN del growth
CC(C)CCNC(=O)c1c(N)n(Cc2ccc3c(c2)OCO3)c2nc3ccccc3nc12	22.0	6.1*	66.9	14.8*	18.8
CN(C)C(=O)On1c(-c2ccccc2)nc2ccc(Cl)cc21	89.4	38.4*	90.0	98.0	82.2
COc1ccc(-n2c(Cc3cccc([N+](=O)[O-])c3)nc3ccccc3c2=O)cc1	74.9	/	/	/	83.9
O=C1C(=O)c2cccc3cccc1c23	27.2	/	/	/	37.0
COC(=O)c1ccc(NC(=O)CSc2nc3ccc(N4C(=O)C5C6C=CC(C6)C5C4=O)cc3s2)cc1 (stereo unspecified)	6.8	/	/	/	10.6
CN1CCN(S(=O)(=O)c2ccc(Cl)nc2)CC1	95.5	/	/	/	100.5
C[C@H]1CCC[C@@H](O)CCC/C=C/c2cc(O)cc(O)c2C(=O)O1	46.7	6.5*	69.5	34.3	43.2
C[C@H]1CCC[C@H](O)CCCCCc2cc(O)cc(O)c2C(=O)O1	71.0	32.0*	85.2	46.8	74.1
CCC1(c2ccccc2)C(=O)N(COC)C(=O)N(COC)C1=O	91.6	87.5	111.6	102.9	98.0
CCCCn1c(O)c(C(C)=NCC2CCCO2)c(=O)[nH]c1=O (stereo unspecified)	101.2	85.5	101.5	106.3	112.1
CC1CCC/C=C/C2CC(O)CC2C(O)/C=C/C(=O)O1 (stereo unspecified)	2.8*	2.9*	11.4*	8.3*	7.6
CCNC(=O)NC(=O)C(C)OC(=O)c1c(C)nn(Cc2ccccc2)c1Cl (stereo unspecified)	82.3	/	/	/	90.0
CCC(COC(=O)NC)NC(=O)Oc1ccccc1 (stereo unspecified)	96.1	94.0	93.8	95.6	92.8
COc1ccc(Oc2cc(NC(=O)c3nn(C)cc3[N+](=O)[O-])cc([N+](=O)[O-])c2)cc1	1.6*	/	/	/	1.4*
CCCCCCn1c(=O)c(C(=O)Nc2ccncc2)c(O)c2ccccc21	/	11.5*	55.2	63.4	/
COC(=O)C(O)(c1ccc(NC(=S)NC(=O)c2ccccc2)cc1)C(F)(F)F (stereo unspecified)	91.1	/	/	/	90.0
CCCNC(=O)c1c(N)n(Cc2ccc3c(c2)OCO3)c2nc3ccccc3nc12	80.0	/	/	/	72.5
C/C(=C\c1ccc(N(C)C)cc1)[N+](=O)[O-]	6.2	/	/	/	2.1*
COc1ccc(-c2nc3ccccc3n2OC(=O)N(C)C)cc1	106.7	64.0	96.2	89.4	104.7
O=C(Nc1cccnc1)c1c(O)c2c(n(Cc3ccccc3)c1=O)CCCC2	74.4	86.3	103.0	94.3	71.8
O=C1NC(=O)C2(Cc3ccccc3N3CCCC32)C(=O)N1c1ccccc1 (stereo unspecified)	87.2	101.8	90.5	86.6	94.0
COCCNC(=O)c1c(N)n(CCC(C)C)c2nc3ccccc3nc12	83.3	14.9*	101.8	70.6	73.8
O=C1NC(=O)C(=Cc2cn(CCOc3ccc4c(c3)OCO4)c3ccccc23)C(=O)N1	66.7	77.7	48.4*	52.7	33.4
CNC(=O)OCc1n(C)cc[n+]1C	87.7	/	/	/	99.5
CC1(C)C[C@H]2C=C(C=O)[C@]3(C=O)C[C@]3(C)[C@H]2C1	2.0*	/	/	/	1.8*
SMILES	HCT116 bCat-KO	H69AR inhibit	Lung fibro prol	HUVEC prolif 384	PTEN del growth
COc1cccc(C2CC3C(=O)C=CC2N3Cc2ccccc2)c1 (stereo unspecified)	30.6	/	/	/	25.3
Cc1nc2c(=O)n(C)c(=O)nc-2n(C)n1	1.5*	2.6*	2.5*	5.6*	1.5*
O=C1NC(=O)C2(Cc3ccccc3N3CCOCC32)C(=O)N1c1ccccc1 (stereo unspecified)	28.1	19.2*	94.0	72.4	24.4
CCCCCCn1c(O)c(C(C)=NC)c(=O)[nH]c1=O	110.5	99.4	91.8	97.1	92.4
O=C(Nc1ccncc1)c1c(O)c2ccccc2n(Cc2ccccc2)c1=O	/	17.3*	92.3	99.0	/
OC12Oc3ccccc3C=C1N1CCC2CC1 (stereo unspecified)	93.3	95.2	97.4	99.7	92.7
CCCCn1c(=O)c(C(=O)NCc2ccncc2)c(O)c2ccccc21	83.1	74.6	100.0	123.5	82.2
CCCCn1c(=O)c(C(=O)Nc2ccccc2S(N)(=O)=O)c(O)c2ccccc21	77.1	23.1*	103.5	74.4	70.6
CCn1nc(-c2ccccc2)nc2c(=O)n(C)c(=O)nc1-2	0.7*	/	/	/	1.4*
CN(C)c1ccc(/C=C/[N+](=O)[O-])cc1	2.7*	/	/	/	3.5*
CCOC(=O)c1c(-c2ccc(OC)cc2)oc2ccc(OC(=O)N(C)C)cc12	57.7	32.6*	103.1	71.8	55.4
CCCCCCn1c(O)c(C=NC2CCCCC2N)c(=O)[nH]c1=O (stereo unspecified)	85.7	29.2*	80.7	5.0*	94.7
CC1CCC[C@H](O)CCCCCc2cc(O)cc(O)c2C(=O)O1 (stereo partly specified)	104.6	/	/	/	93.4
O=C1C(=O)c2ccccc2-c2ccccc21	1.7*	/	/	/	2.2*
CCOc1ccccc1C1SCC(=O)Nc2c1c(=O)[nH]n2C(CC)CC (stereo unspecified)	92.7	104.6	95.5	95.4	98.7
CCOP(=O)(OCC)C(C)(C)NC(=O)C(Cl)(Cl)Cl	92.6	97.6	94.8	96.3	97.0
CN1CCN(Cc2ccccc2Sc2ccccc2)CC1	76.4	/	/	/	77.4
CC(C)CNC(=O)c1c(N)n(Cc2ccc3c(c2)OCO3)c2nc3ccccc3nc12	31.6	25.9*	87.5	49.0	20.1

Screening data from PubChem BioAssay.
